From PubChem BioAssay
Records with an inconclusive call do not appear. Activity calls are given as the source filed them.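 How the source made its calls, unless noted: active means viability increase at or above a cutoff of the median across tested compounds plus 3 SD (cut at about 8.5% in these data, passing the limit was not always enough); inconclusive means some gains above the cutoff, reason not given; inactive means the rest.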

How the values were obtained:
[1] = OD615 S. cerevisiae growth inhibition, permissive medium, pilot counter-assay, permissive growth control for S. cerevisiae lifespan shortening project (AID 705;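 active means growth inhibition above 25% in both replicates, a cutoff set 3 SD above the mean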); conditions: OD615, 24 h, at 10 µM, active compounds read high
Outline: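 System – S. cerevisiae with engineered DeaD lifespan system · Buffer or medium – SC raffinose/galactose permissive medium · Schedule – cells pre-grown 4 h, then 24 h compound exposure, 30 °C humidified · Technique – culture turbidity as optical density at 615 nm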

[2] = Restrictive medium S. cerevisiae growth inhibition, OD615, pilot screen of yeast lifespan reduction project, restrictive growth control (AID 706;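 active means growth inhibition above a set limit, 3 SD over mean compound inhibition, in both replicates, cut at about 43% in these data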;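 further: modified DeaD lifespan yeast strain shifted to restrictive glucose medium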); conditions: OD615, 48 h, at 10 µM, active compounds read high
Outline: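 Material: engineered S. cerevisiae DeaD strain / Medium: glucose-based CSMM-D restrictive medium / Compound: single dose of 10 µM compound final, 0.25% DMSO / Timing: 4 h pre-incubation, 48 h exposure at 30 °C / Technique: OD615 absorbance reading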

[3] = viability gain of MRP-1-high H69AR cells under doxorubicin, pilot screen, MRP-1 activator project, CellTiter-Glo, duplicate (AID 807); conditions: H69AR viability with doxorubicin, CellTiter-Glo luminescence; at 10 µM; active compounds read high;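 further: compound pretreatment 18-22 h then 72 h combined with doxorubicin; 0% = doxorubicin alone and 100% = vehicle without doxorubicin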
[4] = growth suppression of beta-catenin knockout HCT116, pilot screen, human colon tumor cells (AID 823;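 active means cell viability at or below a set limit in both duplicate runs, the limit being the all-compound median minus 4 SD, cut at about 23% in these data, passing the limit was not always enough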;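 further: 0% = wells killed by 20 µM Hyamine and 100% = untreated DMSO cell wells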); conditions: CellTiter-Glo, 60 h, at 10 µM, active compounds read low
[5] = growth suppression of PTEN-deleted HCT116, pilot screen, cell-based, HCT116 clonal line, CellTiter-Glo (AID 824;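 active means viability at or below 27.92% in each of two runs, the all-compound median minus 4 SD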;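 further: 0% = 20 µM Hyamine control and 100% = vehicle cell control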); conditions: 60 h, at 10 µM, active compounds read low
[6] = inhibitors of the yeast RAM network, pilot screen, dse1pr::URA3 reporter, 5-FOA selection (AID 869;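 active means inhibition over a set limit, the all-compound mean plus 3 SD, in both replicate runs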;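 further: 0% = DMSO wells with no growth and 100% = 10 µM 1-NA-PP1 with full growth; RAM network block rescues cells from 5-FOA so hits raise OD615 growth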); conditions: S. cerevisiae dse1pr::URA3 5-FOA growth, OD615, 2 d; at 10 µM; active compounds read high; strain carries analog-sensitive mutant Cbk1 kinase
[7] = RAM signaling pathway blockade in yeast – S. cerevisiae, Pdr1DBD-CYC8 efflux-inhibited sensitized strain, primary screen (AID 1298;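 active means RAM network inhibition above 8.4% in each of two replicates, 3 SD over the compound average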;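 further: 0% = DMSO untreated cells without growth and 100% = 10 µM 1-NA-PP1 full growth; higher means more yeast growth rescued from 5-FOA killing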); conditions: S. cerevisiae cbk1-as DSE1-URA3 strain, 5-FOA growth OD615, 2 d; at 50 µM; active compounds read high

CCOC(=O)CSc1nnc(CSc2nc3sc4c(c3c(=O)[nH]2)CCC4)n1C
inactive: growth inhibition [1] -5.48% | growth inhibition [2] 4.33% | viability increase [3] -2% | viability [4] 98.4% | viability [5] 107% | inhibition [6] 0.35% | RAM network inhibition [7] 6.56%

C/C(NCCN1CCOCC1)=C(\C#N)C(N)=O
inactive: growth inhibition [1] -3.8% | growth inhibition [2] -6.1% | viability increase [3] -0.51% | viability [4] 105% | viability [5] 97.6% | inhibition [6] 0.795% | RAM network inhibition [7] 7.19%

CCN1CCN(C(c2cccs2)C(C)NC(=O)C(C)C)CC1 (stereo not drawn)
inactive: growth inhibition [1] -3.71% | growth inhibition [2] 2.65% | viability increase [3] -2.01% | viability [4] 98% | viability [5] 92.2% | inhibition [6] -0.3% | RAM network inhibition [7] 3.86%

CCOC(=O)C1=C(C)NC(=O)NC1c1cn(-c2ccccc2)nc1-c1cccs1 (stereo not drawn)
inactive: growth inhibition [1] -10.2% | growth inhibition [2] -0.16% | viability increase [3] -0.43% | viability [4] 75.2% | viability [5] 72.2% | inhibition [6] 1.46% | RAM network inhibition [7] 3.87%

O=S(=O)(NCCSc1nc2ccccc2o1)c1ccccc1
inactive: growth inhibition [1] -8% | growth inhibition [2] -2.81% | viability increase [3] -1.25% | viability [4] 94.4% | viability [5] 89% | inhibition [6] -0.55% | RAM network inhibition [7] 6.51%

Brc1ccc(-c2noc(COc3ccc4c(c3)CCC4)n2)o1
inactive: growth inhibition [1] -10.2% | growth inhibition [2] -11.6% | viability increase [3] 2.86% | viability [4] 95.8% | viability [5] 105% | inhibition [6] 1.22% | RAM network inhibition [7] 4.46%

COc1ccc(-c2nc(C(N)=O)c3[nH]c(=O)n(-c4cccc(C)c4)c3n2)c(OC)c1
inactive: growth inhibition [1] -10.8% | growth inhibition [2] -14.3% | viability increase [3] -5.41% | viability [4] 81.6% | viability [5] 74.3% | inhibition [6] 3.42% | RAM network inhibition [7] 5.6%

CCC1CC(C)(C(=O)Nc2ccc(S(N)(=O)=O)cc2)OC1=O (stereo not drawn)
inactive: growth inhibition [1] -2.94% | growth inhibition [2] 3.6% | viability increase [3] 1.12% | viability [4] 102% | viability [5] 98.1% | inhibition [6] 1.36% | RAM network inhibition [7] 3.69%

Cc1onc(-c2ccccc2Cl)c1C(=O)NCC1CCCO1 (stereo not drawn)
inactive: growth inhibition [1] -0.6% | growth inhibition [2] 3.56% | viability increase [3] -1.44% | viability [4] 88.7% | viability [5] 95.8% | inhibition [6] 1.24% | RAM network inhibition [7] -0.74%

c1ccc(-c2ccc(-c3nc(-c4ccncc4)no3)cc2)cc1
inactive: growth inhibition [1] 14.4% | growth inhibition [2] 14.4% | viability increase [3] 2.99% | viability [4] 66.4% | viability [5] 82.5% | inhibition [6] 1.32% | RAM network inhibition [7] 2.1%

Cc1nnc(NC(=O)CSC2CCCCC2)s1
inactive: growth inhibition [1] 3.88% | growth inhibition [2] 17.7% | viability increase [3] -0.77% | viability [4] 105% | viability [5] 97.9% | inhibition [6] 1.1% | RAM network inhibition [7] 2.15%

Cc1c(Nc2nc3ccccc3nc2N2CCN(c3ccccc3)CC2)c(=O)n(-c2ccccc2)n1C
inactive: growth inhibition [1] -2.84% | growth inhibition [2] -9.73% | viability increase [3] -4.8% | viability [4] 69% | viability [5] 70.6% | inhibition [6] 0.73% | RAM network inhibition [7] 5.41%

CCCCCn1c(SC(C)C(C)=O)nc2c1c(=O)[nH]c(=O)n2C (stereo not drawn)
inactive: growth inhibition [1] -25.6% | growth inhibition [2] -33.8% | viability increase [3] -0.88% | viability [4] 94.4% | viability [5] 88% | inhibition [6] 2.36% | RAM network inhibition [7] 2.16%

CC(=O)c1coc2ccc(OCCN3CCCCC3)cc12
inactive: growth inhibition [1] -8.68% | growth inhibition [2] -18.4% | viability increase [3] -3.83% | viability [4] 85.2% | viability [5] 85.8% | inhibition [6] 0.64% | RAM network inhibition [7] 2.59%

CCC1CCCCN1C(=O)CSc1nc2c(cnn2-c2ccc(C)cc2)c(=O)[nH]1 (stereo not drawn)
inactive: growth inhibition [1] -3.04% | growth inhibition [2] -5.33% | viability increase [3] -3.73% | viability [4] 97.2% | viability [5] 87.1% | inhibition [6] 1.71% | RAM network inhibition [7] 6.97%

Cc1cc(Nc2cc(F)ccc2C)n2nc(C)nc2n1
inactive: growth inhibition [1] -12.4% | growth inhibition [2] -7.35% | viability increase [3] -2.3% | viability [4] 105% | viability [5] 95% | inhibition [6] 1.03% | RAM network inhibition [7] 6.29%

C=CCNC(=O)COc1ccc(Br)cc1Cl
inactive: growth inhibition [1] -15.7% | growth inhibition [2] -6.88% | viability increase [3] 1.27% | viability [4] 99% | viability [5] 91.2% | inhibition [6] 1.36% | RAM network inhibition [7] 9.74%

COCCn1c(=O)[nH]c2cc(C(=O)NC3CCCCCC3)ccc2c1=O
inactive: growth inhibition [1] -17.4% | growth inhibition [2] -10.9% | viability increase [3] -3.33% | viability [4] 93.7% | viability [5] 87.6% | RAM network inhibition [7] 4.43%
active: inhibition [6] 6.66%

Cc1ccc(CNC(=O)CS(=O)Cc2nc(-c3cccs3)oc2C)cc1 (stereo not drawn)
inactive: growth inhibition [1] 13.6% | viability increase [3] -2.97% | viability [4] 90.5% | viability [5] 92.7% | inhibition [6] 1.67% | RAM network inhibition [7] 2.88%
active: growth inhibition [2] 57.4%

COc1ccc(OC)c(NC(=O)C2CCCNC2=O)c1 (stereo not drawn)
inactive: growth inhibition [1] -6.08% | growth inhibition [2] -1.6% | viability increase [3] -1.67% | viability [4] 95.1% | viability [5] 94.5% | inhibition [6] 1.33% | RAM network inhibition [7] 1.33%

COc1cccc(C2(O)CCN(C(=O)c3cccs3)CC2)c1
inactive: growth inhibition [1] -9.43% | growth inhibition [2] 6.06% | viability increase [3] 0.71% | viability [4] 91.5% | viability [5] 97% | inhibition [6] 1.58% | RAM network inhibition [7] 5.17%

CC(c1cccnc1)N(C(=O)Nc1ccccc1)C1CCCCC1 (stereo not drawn)
inactive: growth inhibition [1] -1.48% | growth inhibition [2] -10.8% | viability increase [3] -2.35% | viability [4] 92.1% | viability [5] 91.6% | inhibition [6] 1.96% | RAM network inhibition [7] 5.08%

CCOc1ccc(C2CC(c3ccc(F)cc3)n3ncnc3N2)cc1 (stereo not drawn)
inactive: growth inhibition [1] 4.61% | growth inhibition [2] -1.42% | viability increase [3] -0.13% | viability [4] 100% | viability [5] 91.1% | inhibition [6] 2.65% | RAM network inhibition [7] -0.36%

Cc1ccc(N(C(C)C(=O)O)S(=O)(=O)c2cccnc2)cc1 (stereo not drawn)
inactive: growth inhibition [1] 2.72% | growth inhibition [2] 0.165% | viability increase [3] -1.52% | viability [4] 95.1% | viability [5] 101% | inhibition [6] -0.19% | RAM network inhibition [7] 1.61%
